Test results reported in ChEMBL document CHEMBL4689842, “EUbOPEN Chemogenomics Library wave 1” (2021).

Tested on: U2OS
Test: Multiplex assay against U2OS
Assay type: toxicity, cell-based
Conditions: human
Procedure, shortened: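 Per cents of healthy-nucleus cells form the tubulin, mitochondrial-mass and membrane-permeability phenotype values. Live cells were stained at seeding with Hoechst33342, BioTracker Green Microtubule Cytoskeleton Dye, MitoTracker Red and Annexin V Alexa Fluor 680. After compound addition they were imaged on a CQ1 microscope at 37°C and 5% CO2, and CellPathfinder machine-learning gating split them into Hoechst high-intensity objects or normal cells, normal cells into healthy, pyknosed or fragmented nuclei, and pyknosed cells into mitotic or apoptotic.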

[1] = 12 h, 1 µM, compound concentration 1 uM, replicate 1
[2] = 12 h, 1 µM, compound concentration 1 uM, replicate 2
[3] = 12 h, 10 µM, compound concentration 10 uM, replicate 1
[4] = 12 h, 10 µM, compound concentration 10 uM, replicate 2
[5] = 24 h, 1 µM, compound concentration 1 uM, replicate 1
[6] = 24 h, 1 µM, compound concentration 1 uM, replicate 2
[7] = 24 h, 10 µM, compound concentration 10 uM, replicate 1
[8] = 24 h, 10 µM, compound concentration 10 uM, replicate 2
[9] = 48 h, 1 µM, compound concentration 1 uM, replicate 1
[10] = 48 h, 1 µM, compound concentration 1 uM, replicate 2
[11] = 48 h, 10 µM, compound concentration 10 uM, replicate 1
[12] = 48 h, 10 µM, compound concentration 10 uM, replicate 2

CCCc1cc(C)[nH]c(=O)c1CNC(=O)c1cc(-c2ccc(N3CCN(C(C)C)CC3)nc2)cc2c1cnn2C(C)C
Population Apoptotic (%) [1]: 64% | Population Fragmented Nuclei (%) [1]: 21% | Population Healthy Nuclei (%) [1]: 53% | Population Hoechst High Intensity Objects (%) [1]: 15% | Population Membrane Permeable-Phenotype (%) [1]: 13% | Population Mitochondria Different-Phenotype (%) [1]: 81% | Population Mitotic Cells (%) [1]: 35% | Population Normal (%) [1]: 84% | Population Pyknosed Nuclei (%) [1]: 24% | Population Tubulin-Different-Phenotype (%) [1]: 81% | Total Cell Count [1]: 124 | Population Apoptotic (%) [2]: 20% | Population Fragmented Nuclei (%) [2]: 19% | Population Healthy Nuclei (%) [2]: 70% | Population Hoechst High Intensity Objects (%) [2]: 10% | Population Membrane Permeable-Phenotype (%) [2]: 8% | Population Mitochondria Different-Phenotype (%) [2]: 91% | Population Mitotic Cells (%) [2]: 80% | Population Normal (%) [2]: 89% | Population Pyknosed Nuclei (%) [2]: 9% | Population Tubulin-Different-Phenotype (%) [2]: 94% | Total Cell Count [2]: 56 | Population Apoptotic (%) [3]: 70% | Population Fragmented Nuclei (%) [3]: 24% | Population Healthy Nuclei (%) [3]: 49% | Population Hoechst High Intensity Objects (%) [3]: 8% | Population Membrane Permeable-Phenotype (%) [3]: 64% | Population Mitotic Cells (%) [3]: 29% | Population Normal (%) [3]: 91% | Population Pyknosed Nuclei (%) [3]: 26% | Population Tubulin-Different-Phenotype (%) [3]: 98% | Total Cell Count [3]: 82 | Population Apoptotic (%) [4]: 85% | Population Fragmented Nuclei (%) [4]: 13% | Population Healthy Nuclei (%) [4]: 47% | Population Hoechst High Intensity Objects (%) [4]: 5% | Population Membrane Permeable-Phenotype (%) [4]: 79% | Population Mitochondria Different-Phenotype (%) [4]: 100% | Population Mitotic Cells (%) [4]: 14% | Population Normal (%) [4]: 94% | Population Pyknosed Nuclei (%) [4]: 38% | Population Tubulin-Different-Phenotype (%) [4]: 100% | Total Cell Count [4]: 57 | Population Apoptotic (%) [5]: 71% | Population Fragmented Nuclei (%) [5]: 18% | Population Healthy Nuclei (%) [5]: 60% | Population Hoechst High Intensity Objects (%) [5]: 13% | Population Membrane Permeable-Phenotype (%) [5]: 20% | Population Mitochondria Different-Phenotype (%) [5]: 89% | Population Mitotic Cells (%) [5]: 28% | Population Normal (%) [5]: 86% | Population Pyknosed Nuclei (%) [5]: 21% | Population Tubulin-Different-Phenotype (%) [5]: 79% | Total Cell Count [5]: 132 | Population Apoptotic (%) [6]: 33% | Population Fragmented Nuclei (%) [6]: 20% | Population Healthy Nuclei (%) [6]: 51% | Population Hoechst High Intensity Objects (%) [6]: 10% | Population Membrane Permeable-Phenotype (%) [6]: 10% | Population Mitochondria Different-Phenotype (%) [6]: 78% | Population Mitotic Cells (%) [6]: 66% | Population Normal (%) [6]: 90% | Population Pyknosed Nuclei (%) [6]: 27% | Population Tubulin-Different-Phenotype (%) [6]: 82% | Total Cell Count [6]: 53 | Population Apoptotic (%) [7]: 88% | Population Fragmented Nuclei (%) [7]: 23% | Population Healthy Nuclei (%) [7]: 36% | Population Membrane Permeable-Phenotype (%) [7]: 80% | Population Mitotic Cells (%) [7]: 11% | Population Pyknosed Nuclei (%) [7]: 39% | Total Cell Count [7]: 75 | Population Apoptotic (%) [8]: 91% | Population Fragmented Nuclei (%) [8]: 8% | Population Healthy Nuclei (%) [8]: 48% | Population Hoechst High Intensity Objects (%) [8]: 9% | Population Membrane Permeable-Phenotype (%) [8]: 85% | Population Mitochondria Different-Phenotype (%) [8]: 100% | Population Mitotic Cells (%) [8]: 8% | Population Normal (%) [8]: 90% | Population Pyknosed Nuclei (%) [8]: 42% | Population Tubulin-Different-Phenotype (%) [8]: 100% | Total Cell Count [8]: 60 | Population Apoptotic (%) [9]: 70% | Population Fragmented Nuclei (%) [9]: 23% | Population Healthy Nuclei (%) [9]: 56% | Population Hoechst High Intensity Objects (%) [9]: 10% | Population Membrane Permeable-Phenotype (%) [9]: 18% | Population Mitochondria Different-Phenotype (%) [9]: 83% | Population Mitotic Cells (%) [9]: 29% | Population Normal (%) [9]: 89% | Population Pyknosed Nuclei (%) [9]: 20% | Population Tubulin-Different-Phenotype (%) [9]: 77% | Total Cell Count [9]: 142 | Population Apoptotic (%) [10]: 46% | Population Fragmented Nuclei (%) [10]: 22% | Population Healthy Nuclei (%) [10]: 59% | Population Hoechst High Intensity Objects (%) [10]: 12% | Population Membrane Permeable-Phenotype (%) [10]: 27% | Population Mitochondria Different-Phenotype (%) [10]: 72% | Population Mitotic Cells (%) [10]: 53% | Population Normal (%) [10]: 87% | Population Pyknosed Nuclei (%) [10]: 18% | Population Tubulin-Different-Phenotype (%) [10]: 74% | Total Cell Count [10]: 65 | Population Apoptotic (%) [11]: 95% | Population Fragmented Nuclei (%) [11]: 26% | Population Healthy Nuclei (%) [11]: 15% | Population Hoechst High Intensity Objects (%) [11]: 14% | Population Membrane Permeable-Phenotype (%) [11]: 89% | Population Mitochondria Different-Phenotype (%) [11]: 100% | Population Mitotic Cells (%) [11]: 4% | Population Normal (%) [11]: 85% | Population Pyknosed Nuclei (%) [11]: 57% | Population Tubulin-Different-Phenotype (%) [11]: 100% | Total Cell Count [11]: 95 | Population Apoptotic (%) [12]: 100% | Population Fragmented Nuclei (%) [12]: 13% | Population Healthy Nuclei (%) [12]: 37% | Population Hoechst High Intensity Objects (%) [12]: 16% | Population Membrane Permeable-Phenotype (%) [12]: 96% | Population Mitotic Cells (%) [12]: 0% | Population Normal (%) [12]: 83% | Population Pyknosed Nuclei (%) [12]: 49% | Total Cell Count [12]: 82
